Columns and labels:
[1] = biological target: Receptor tyrosine-protein kinase erbB-4 (Homo sapiens) (UniProt Q15303); assay: Inhibition of N-terminal GST-tagged human HER4 cytoplasmic domain (676 to 1308 residues) expressed in baculovirus expression system at 1 uM using FAM-labeled peptide as substrate after 10 mins by mobility shift assay relative to control
How it was run: (§1)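 Caliper mobility-shift kinase assay. Kinase in kinase base buffer was preincubated with compound for 10 min at room temperature. FAM-labelled peptide and ATP at Km were then added, and the reaction ran at 28 °C until quenched with buffer. Screening concentration was 1 µM. Percent inhibition = (max − conversion)/(max − min) × 100, with DMSO as max and a low control as min.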

[2] = biological target: Proto-oncogene tyrosine-protein kinase receptor Ret (Homo sapiens) (UniProt P07949); assay: Inhibition of N-terminal GST-tagged human RET cytoplasmic domain (658 to 1114 residues) expressed in baculovirus expression system at 1 uM using FAM-labeled peptide as substrate after 10 mins by mobility shift assay relative to control; how it was run: as §1
[3] = biological target: Platelet-derived growth factor receptor alpha (Homo sapiens) (UniProt P16234); assay: Inhibition of recombinant human GST-tagged PDGFRalpha cytoplasmic domain (550 to 1089 residues) expressed in baculovirus expression system at 1 uM using FAM-labeled peptide as substrate after 10 mins by mobility shift assay relative to control; how it was run: as §1
Chain of Platelet-derived growth factor receptor alpha (Homo sapiens) (P16234 whole entry, the tested form may be a part): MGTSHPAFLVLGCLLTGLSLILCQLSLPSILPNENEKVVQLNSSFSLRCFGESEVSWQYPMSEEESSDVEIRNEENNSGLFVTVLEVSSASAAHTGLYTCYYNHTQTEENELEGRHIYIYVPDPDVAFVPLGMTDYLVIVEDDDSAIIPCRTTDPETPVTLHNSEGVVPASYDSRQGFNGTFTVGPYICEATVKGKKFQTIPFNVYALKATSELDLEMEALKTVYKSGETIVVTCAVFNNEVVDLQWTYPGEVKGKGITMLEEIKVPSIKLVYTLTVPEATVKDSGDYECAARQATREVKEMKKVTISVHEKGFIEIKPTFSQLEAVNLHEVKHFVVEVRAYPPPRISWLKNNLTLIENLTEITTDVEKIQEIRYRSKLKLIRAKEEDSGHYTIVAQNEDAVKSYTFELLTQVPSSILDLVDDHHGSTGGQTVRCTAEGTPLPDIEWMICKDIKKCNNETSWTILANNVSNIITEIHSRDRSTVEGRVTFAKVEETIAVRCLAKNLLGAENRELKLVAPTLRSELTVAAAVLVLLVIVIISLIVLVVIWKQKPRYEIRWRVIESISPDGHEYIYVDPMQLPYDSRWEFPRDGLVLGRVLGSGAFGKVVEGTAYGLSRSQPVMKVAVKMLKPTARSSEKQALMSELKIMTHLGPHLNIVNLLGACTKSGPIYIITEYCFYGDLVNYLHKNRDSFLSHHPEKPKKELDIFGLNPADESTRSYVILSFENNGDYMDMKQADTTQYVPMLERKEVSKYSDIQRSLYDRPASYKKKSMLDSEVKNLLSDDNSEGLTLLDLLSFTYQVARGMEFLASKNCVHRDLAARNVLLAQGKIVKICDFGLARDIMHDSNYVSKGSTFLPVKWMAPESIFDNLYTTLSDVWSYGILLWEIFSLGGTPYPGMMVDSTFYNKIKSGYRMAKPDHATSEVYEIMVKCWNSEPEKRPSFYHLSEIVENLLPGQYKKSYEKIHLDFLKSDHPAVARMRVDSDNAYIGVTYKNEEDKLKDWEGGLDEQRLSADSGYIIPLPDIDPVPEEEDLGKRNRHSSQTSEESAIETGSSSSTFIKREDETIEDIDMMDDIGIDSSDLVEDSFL

[4] = biological target: Tyrosine-protein kinase JAK2 (Homo sapiens) (UniProt O60674); assay: Inhibition of human N-terminal His-tagged JAK2 catalytic domain (826 to 1132 residues) expressed in baculovirus expression system at 1 uM using FAM-labeled peptide as substrate after 10 mins by mobility shift assay relative to control; how it was run: as §1
[5] = biological target: Vascular endothelial growth factor receptor 2 (Homo sapiens) (UniProt P35968); assay: Inhibition of N-terminal GST-tagged human KDR cytoplasmic domain (790 to 1356 residues) expressed in baculovirus expression system at […] using FAM-labeled peptide as substrate after 10 mins by mobility shift assay relative to control; how it was run: as §1
Chain of Vascular endothelial growth factor receptor 2 (Homo sapiens) (P35968 whole entry, the tested form may be a part): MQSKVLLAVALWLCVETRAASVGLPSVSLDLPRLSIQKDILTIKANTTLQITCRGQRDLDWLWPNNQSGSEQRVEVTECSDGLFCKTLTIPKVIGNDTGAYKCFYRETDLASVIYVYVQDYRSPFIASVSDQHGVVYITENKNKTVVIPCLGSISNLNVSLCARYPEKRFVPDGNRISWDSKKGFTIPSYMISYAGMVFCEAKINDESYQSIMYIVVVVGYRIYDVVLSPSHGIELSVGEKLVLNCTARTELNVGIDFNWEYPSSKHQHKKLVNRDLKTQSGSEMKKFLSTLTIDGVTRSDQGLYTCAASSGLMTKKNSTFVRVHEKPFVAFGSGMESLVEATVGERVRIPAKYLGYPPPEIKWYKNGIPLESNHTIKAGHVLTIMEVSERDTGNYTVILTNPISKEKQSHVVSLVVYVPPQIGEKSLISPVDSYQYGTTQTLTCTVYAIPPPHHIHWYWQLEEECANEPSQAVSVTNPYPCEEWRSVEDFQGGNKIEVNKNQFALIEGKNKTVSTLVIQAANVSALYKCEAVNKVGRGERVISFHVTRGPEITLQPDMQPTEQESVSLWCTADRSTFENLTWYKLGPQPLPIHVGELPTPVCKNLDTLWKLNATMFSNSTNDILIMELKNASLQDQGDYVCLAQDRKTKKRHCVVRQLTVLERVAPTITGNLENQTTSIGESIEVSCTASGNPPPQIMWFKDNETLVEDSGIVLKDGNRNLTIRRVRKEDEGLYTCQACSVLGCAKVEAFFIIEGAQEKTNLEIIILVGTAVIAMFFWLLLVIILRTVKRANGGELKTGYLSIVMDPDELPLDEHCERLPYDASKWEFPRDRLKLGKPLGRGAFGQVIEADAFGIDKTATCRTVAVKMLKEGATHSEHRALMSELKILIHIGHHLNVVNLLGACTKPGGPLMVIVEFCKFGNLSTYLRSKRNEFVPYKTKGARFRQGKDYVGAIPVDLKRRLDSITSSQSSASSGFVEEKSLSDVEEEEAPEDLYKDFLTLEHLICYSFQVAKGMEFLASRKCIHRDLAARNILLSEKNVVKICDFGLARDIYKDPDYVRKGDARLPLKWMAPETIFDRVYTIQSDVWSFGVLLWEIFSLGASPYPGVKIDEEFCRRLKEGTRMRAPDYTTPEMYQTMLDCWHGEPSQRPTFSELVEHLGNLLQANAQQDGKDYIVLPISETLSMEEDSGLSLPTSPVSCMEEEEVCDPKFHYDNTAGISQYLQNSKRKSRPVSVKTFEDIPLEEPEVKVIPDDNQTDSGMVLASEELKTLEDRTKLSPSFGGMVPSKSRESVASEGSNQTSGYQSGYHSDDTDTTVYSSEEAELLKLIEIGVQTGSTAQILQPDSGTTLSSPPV

[6] = biological target: Vascular endothelial growth factor receptor 3 (Homo sapiens) (UniProt P35916); assay: Inhibition of recombinant human GST-tagged FLT4 cytoplasmic domain (800 to 1297 residues) expressed in baculovirus expression system at 1 uM using FAM-labeled peptide as substrate after 10 mins by mobility shift assay relative to control; how it was run: as §1
[7] = biological target: T1, Aurora kinase A (Homo sapiens) (UniProt O14965); assay: Inhibition of human N-terminal GST-tagged AURA (1 to 403 residues) expressed in baculovirus expression system at 1 uM using FAM-labeled peptide as substrate after 10 mins by mobility shift assay relative to control; how it was run: as §1
T1 sequence (whole entry): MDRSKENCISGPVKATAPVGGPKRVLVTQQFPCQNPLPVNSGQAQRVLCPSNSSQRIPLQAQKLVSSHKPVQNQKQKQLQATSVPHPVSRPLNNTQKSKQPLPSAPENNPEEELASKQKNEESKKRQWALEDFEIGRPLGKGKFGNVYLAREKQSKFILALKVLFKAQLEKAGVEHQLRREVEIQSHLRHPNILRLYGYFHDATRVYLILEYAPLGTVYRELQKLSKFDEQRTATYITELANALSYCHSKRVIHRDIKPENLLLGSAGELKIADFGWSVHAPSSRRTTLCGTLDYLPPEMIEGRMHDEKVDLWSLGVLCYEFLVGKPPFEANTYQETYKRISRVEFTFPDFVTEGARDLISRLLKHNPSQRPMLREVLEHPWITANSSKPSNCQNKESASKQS

[8] = biological target: Insulin-like growth factor 1 receptor (Homo sapiens) (UniProt P08069); assay: Inhibition of human His-tagged IGF1R cytoplasmic domain (960 to 1397 residues) expressed in baculovirus expression system at 1 uM using FAM-labeled peptide as substrate after 10 mins by mobility shift assay relative to control; how it was run: as §1
Chain of Insulin-like growth factor 1 receptor (Homo sapiens) (P08069 31-736 limits assumed): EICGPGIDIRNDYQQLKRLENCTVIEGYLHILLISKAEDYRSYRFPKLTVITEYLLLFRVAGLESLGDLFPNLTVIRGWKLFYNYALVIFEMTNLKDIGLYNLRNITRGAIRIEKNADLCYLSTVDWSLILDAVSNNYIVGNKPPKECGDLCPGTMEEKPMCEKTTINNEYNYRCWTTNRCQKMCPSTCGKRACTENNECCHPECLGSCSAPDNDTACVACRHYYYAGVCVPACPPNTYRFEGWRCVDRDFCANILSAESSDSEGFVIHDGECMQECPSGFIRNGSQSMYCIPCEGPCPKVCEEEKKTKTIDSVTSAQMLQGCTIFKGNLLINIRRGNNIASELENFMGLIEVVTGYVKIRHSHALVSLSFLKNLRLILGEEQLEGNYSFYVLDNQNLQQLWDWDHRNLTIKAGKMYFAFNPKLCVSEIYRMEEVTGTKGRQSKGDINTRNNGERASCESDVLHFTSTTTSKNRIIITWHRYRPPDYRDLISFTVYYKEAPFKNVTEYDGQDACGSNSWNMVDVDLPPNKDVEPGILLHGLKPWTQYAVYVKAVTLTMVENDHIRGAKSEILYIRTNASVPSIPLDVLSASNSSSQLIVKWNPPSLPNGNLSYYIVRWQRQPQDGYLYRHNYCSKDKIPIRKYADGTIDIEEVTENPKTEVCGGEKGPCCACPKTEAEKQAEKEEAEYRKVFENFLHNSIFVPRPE
Chain of Insulin-like growth factor 1 receptor (Homo sapiens) (P08069 741-1367 limits assumed): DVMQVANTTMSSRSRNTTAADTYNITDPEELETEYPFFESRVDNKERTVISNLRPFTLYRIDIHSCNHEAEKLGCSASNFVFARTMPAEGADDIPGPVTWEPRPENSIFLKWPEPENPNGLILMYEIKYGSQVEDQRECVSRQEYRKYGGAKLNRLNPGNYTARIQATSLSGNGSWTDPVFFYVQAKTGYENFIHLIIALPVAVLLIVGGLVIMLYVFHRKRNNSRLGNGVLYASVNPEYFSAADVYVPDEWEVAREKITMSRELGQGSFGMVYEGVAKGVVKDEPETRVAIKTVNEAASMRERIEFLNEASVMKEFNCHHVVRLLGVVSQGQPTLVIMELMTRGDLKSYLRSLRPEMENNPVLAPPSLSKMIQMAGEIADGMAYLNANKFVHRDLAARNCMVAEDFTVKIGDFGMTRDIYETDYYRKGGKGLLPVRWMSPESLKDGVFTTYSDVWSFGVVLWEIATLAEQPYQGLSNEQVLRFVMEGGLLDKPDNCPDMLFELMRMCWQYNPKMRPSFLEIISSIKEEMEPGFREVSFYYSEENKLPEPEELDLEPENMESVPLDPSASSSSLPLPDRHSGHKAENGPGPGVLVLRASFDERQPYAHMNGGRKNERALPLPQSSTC

[9] = biological target: Platelet-derived growth factor receptor beta (Homo sapiens) (UniProt P09619); assay: Inhibition of N-terminal GST-tagged human PDGFRbeta cytoplasmic domain (557 to 1106 residues) expressed in baculovirus expression system at 1 uM using FAM-labeled peptide as substrate after 10 mins by mobility shift assay relative to control; how it was run: as §1
[10] = biological target: T2, Mitogen-activated protein kinase kinase kinase kinase 2 (Homo sapiens) (UniProt Q12851); assay: Inhibition of human N-terminal GST-tagged full length MAP4K2 (1 to 820 residues) expressed in baculovirus expression system at 1 uM using FAM-labeled peptide as substrate after 10 mins by mobility shift assay relative to control; how it was run: as §1
T2 sequence (whole entry): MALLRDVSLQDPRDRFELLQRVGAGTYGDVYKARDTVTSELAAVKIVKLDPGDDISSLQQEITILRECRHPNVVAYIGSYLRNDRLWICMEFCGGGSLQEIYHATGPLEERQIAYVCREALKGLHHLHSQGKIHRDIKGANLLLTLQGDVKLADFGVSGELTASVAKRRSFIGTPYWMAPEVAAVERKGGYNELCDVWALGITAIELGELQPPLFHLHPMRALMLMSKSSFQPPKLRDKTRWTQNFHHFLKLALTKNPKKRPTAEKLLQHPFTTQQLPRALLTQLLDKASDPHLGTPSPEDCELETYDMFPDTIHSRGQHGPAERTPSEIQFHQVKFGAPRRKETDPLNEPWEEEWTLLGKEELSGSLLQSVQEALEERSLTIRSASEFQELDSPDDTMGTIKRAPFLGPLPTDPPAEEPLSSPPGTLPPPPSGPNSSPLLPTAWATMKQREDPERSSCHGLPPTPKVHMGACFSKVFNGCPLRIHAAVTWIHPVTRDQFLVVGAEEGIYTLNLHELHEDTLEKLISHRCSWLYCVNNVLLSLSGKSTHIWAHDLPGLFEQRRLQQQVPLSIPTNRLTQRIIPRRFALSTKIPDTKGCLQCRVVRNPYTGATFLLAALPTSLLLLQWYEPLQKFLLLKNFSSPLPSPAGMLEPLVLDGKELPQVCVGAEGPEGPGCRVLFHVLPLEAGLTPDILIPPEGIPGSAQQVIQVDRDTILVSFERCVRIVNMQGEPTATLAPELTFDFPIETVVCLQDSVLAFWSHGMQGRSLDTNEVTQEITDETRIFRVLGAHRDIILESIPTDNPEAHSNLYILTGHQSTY

[11] = biological target: Hepatocyte growth factor receptor (Homo sapiens) (UniProt P08581); assay: Inhibition of N-terminal GST-tagged human MET cytoplasmic domain (956 to 1390 residues) expressed in baculovirus expression system at 1 uM using FAM-labeled peptide as substrate after 10 mins by mobility shift assay relative to control; how it was run: as §1
[12] = biological target: RAC-alpha serine/threonine-protein kinase (Homo sapiens) (UniProt P31749); assay: Inhibition of recombinant human N-terminal His-tagged full length human AKT1 (1 to 480 residues) expressed in baculovirus infected Sf9 insect cells at 1 uM using FAM-labeled peptide as substrate after 10 mins by mobility shift assay relative to control; how it was run: as §1
Chain of RAC-alpha serine/threonine-protein kinase (Homo sapiens) (P31749 whole entry, the tested form may be a part): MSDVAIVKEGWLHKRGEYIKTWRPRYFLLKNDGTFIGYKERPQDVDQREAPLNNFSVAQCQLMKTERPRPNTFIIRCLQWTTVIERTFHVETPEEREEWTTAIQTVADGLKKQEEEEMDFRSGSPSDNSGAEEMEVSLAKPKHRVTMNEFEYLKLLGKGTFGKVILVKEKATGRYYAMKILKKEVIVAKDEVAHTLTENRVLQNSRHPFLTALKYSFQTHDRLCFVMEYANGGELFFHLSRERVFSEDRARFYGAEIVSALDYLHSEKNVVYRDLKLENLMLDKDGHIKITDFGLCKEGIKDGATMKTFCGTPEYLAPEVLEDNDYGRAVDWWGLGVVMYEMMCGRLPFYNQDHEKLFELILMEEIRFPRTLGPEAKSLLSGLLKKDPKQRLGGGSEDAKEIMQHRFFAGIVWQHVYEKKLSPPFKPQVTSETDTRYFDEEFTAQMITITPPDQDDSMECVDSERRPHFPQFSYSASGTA

[13] = biological target: Fibroblast growth factor receptor 2 (Homo sapiens) (UniProt P21802); assay: Inhibition of N-terminal GST-tagged human FGFR2 cytoplasmic domain (399 to 821 residues) expressed in baculovirus expression system at 1 uM using FAM-labeled peptide as substrate after 10 mins by mobility shift assay relative to control; how it was run: as §1
Chain of Fibroblast growth factor receptor 2 (Homo sapiens) (P21802 22-821 limits assumed): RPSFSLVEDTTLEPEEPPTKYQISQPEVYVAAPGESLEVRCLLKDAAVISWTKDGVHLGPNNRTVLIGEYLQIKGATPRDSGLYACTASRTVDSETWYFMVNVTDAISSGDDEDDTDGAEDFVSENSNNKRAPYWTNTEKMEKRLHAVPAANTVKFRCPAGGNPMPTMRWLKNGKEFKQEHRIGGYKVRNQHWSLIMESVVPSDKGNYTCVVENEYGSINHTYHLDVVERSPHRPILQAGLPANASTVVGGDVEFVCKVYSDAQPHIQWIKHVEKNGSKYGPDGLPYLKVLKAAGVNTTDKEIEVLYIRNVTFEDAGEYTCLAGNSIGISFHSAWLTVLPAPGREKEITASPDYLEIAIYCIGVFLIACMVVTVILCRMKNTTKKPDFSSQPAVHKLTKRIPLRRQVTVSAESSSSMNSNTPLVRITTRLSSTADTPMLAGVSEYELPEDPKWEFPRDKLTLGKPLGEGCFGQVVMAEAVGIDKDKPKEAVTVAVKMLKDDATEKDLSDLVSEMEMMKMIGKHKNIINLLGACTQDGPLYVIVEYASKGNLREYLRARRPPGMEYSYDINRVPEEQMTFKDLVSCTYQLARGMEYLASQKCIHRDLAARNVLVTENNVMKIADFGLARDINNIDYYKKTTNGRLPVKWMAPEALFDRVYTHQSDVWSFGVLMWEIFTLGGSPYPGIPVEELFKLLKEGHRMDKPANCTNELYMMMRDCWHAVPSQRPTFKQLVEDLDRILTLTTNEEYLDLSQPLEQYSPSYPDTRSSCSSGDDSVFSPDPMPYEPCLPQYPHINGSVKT

Row | Structure (SMILES) | inhibition [1] [%] | inhibition [2] [%] | inhibition [3] [%] | inhibition [4] [%] | inhibition [5] [%] | inhibition [6] [%] | inhibition [7] [%] | inhibition [8] [%] | inhibition [9] [%] | inhibition [10] [%] | inhibition [11] [%] | inhibition [12] [%] | inhibition [13] [%]
1 | CCOC(=O)c1ccc(Nc2cc(NC(=O)CCCC(=O)O)ncn2)cc1 | 27.1 | 10.4 | 4.7 | 4.2 | -1.4 | 28.2 | 17.3 | 9.2 | 24.2 | 5.5 | 4.4 | 4.7 | 7.2
2 | O=C(O)CCCC(=O)Nc1cc(N2CCOCC2)ncn1 | 8.3 | 8.5 | 9.2 | 0.2 | 14.4 | 9.5 | 49 | 4 | 10 | 3.3 | 9.2 | -3 | 5.9
3 | O=C(O)CCCC(=O)Nc1cc(Nc2cccc(Cl)c2)ncn1 | 88.6 | 16.8 | 43 | 12.7 | 8.5 | 29.4 | 8.7 | 13.2 | 74.1 | 9.2 | 4 | 0 | 16.5
4 | COc1ccc(Nc2cc(NC(=O)c3ccccc3)ncn2)cc1 | 71.4 | 2.9 | 21.7 | -4.2 | 12.4 | 21.6 | 2.6 | 5.3 | 29.4 | -3.2 | 3.3 | -3.4 | 8.3
5 | COc1cccc(Nc2cc(Nc3cc(OC)ccc3OC)ncn2)c1 | 11.3 | 16.3 | 26.9 | 0.7 | 7.3 | 47.3 | 52.3 | 6.3 | 30.4 | 5.4 | 7.2 | -2.1 | 9.8
6 | COc1cccc(Nc2cc(NC(=O)CCCC(=O)O)ncn2)c1 | 21.7 | 7.7 | 8 | 17.7 | 10.5 | 29.4 | 19.8 | 10.1 | 10.3 | 10.5 | 12 | 6.8 | 21.4
